# Data from publication PMC2853048 (Journal of medicinal chemistry, 2009).
# Legend:
# [1] = target: T1, human Gli1 (Homo sapiens, UniProt P08151); assay: Gli-mediated transcription reporter assay in C3H10T1/2 cells with exogenous Gli1; assay type: cell-based; settings: for inhibition of Gli1-mediated transcription (Gli-reporter activity), in words: Gli1-transfected C3H10T1/2 cells, 24 h, 20 µM or 40 µM
# T1 sequence (P08151 1-1106): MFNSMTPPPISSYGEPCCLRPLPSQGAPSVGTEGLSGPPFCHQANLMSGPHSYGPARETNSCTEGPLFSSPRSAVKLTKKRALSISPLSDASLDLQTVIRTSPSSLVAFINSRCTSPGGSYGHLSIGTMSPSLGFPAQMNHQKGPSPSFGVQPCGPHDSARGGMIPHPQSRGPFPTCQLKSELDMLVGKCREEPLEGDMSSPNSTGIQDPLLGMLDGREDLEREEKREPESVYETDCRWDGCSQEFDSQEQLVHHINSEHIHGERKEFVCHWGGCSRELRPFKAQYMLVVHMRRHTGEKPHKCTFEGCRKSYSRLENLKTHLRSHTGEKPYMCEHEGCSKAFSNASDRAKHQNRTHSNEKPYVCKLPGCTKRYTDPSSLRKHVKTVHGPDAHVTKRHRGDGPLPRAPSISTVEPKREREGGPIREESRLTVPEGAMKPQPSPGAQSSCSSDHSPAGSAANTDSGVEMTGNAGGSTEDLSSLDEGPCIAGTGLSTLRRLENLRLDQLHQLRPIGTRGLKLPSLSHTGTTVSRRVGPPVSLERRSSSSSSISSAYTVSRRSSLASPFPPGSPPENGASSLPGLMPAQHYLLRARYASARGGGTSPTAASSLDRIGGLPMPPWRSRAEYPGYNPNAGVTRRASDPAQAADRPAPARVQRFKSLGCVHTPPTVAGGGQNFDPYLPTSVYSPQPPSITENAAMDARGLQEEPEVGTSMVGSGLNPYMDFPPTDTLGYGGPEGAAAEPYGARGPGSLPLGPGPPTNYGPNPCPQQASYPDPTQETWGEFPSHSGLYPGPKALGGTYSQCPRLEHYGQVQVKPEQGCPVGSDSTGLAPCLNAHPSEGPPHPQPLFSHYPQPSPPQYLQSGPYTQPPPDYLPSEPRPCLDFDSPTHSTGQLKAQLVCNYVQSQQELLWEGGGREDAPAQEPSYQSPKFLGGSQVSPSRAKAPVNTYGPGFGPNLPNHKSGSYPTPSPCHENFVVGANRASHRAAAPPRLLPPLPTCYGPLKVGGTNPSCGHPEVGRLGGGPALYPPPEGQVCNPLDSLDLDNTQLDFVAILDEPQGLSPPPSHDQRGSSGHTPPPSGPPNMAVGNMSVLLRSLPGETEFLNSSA
# [2] = system: BJ-hTERT cells; assay: Cell viability assay; assay type: cell-based; settings: noncancerous human skin fibroblasts, 40 µM, 72 h
# How it was run: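 Cells plated in 384-well format 24 h before dosing. A 10-mM DMSO stock was diluted in EMEM to 160 µM (4×) and added in triplicate to a final 40 µM. Incubated 68 h at 37 °C, then Alamar Blue for 4 h at 37 °C. Fluorescence read at ex 510 / em 590 nm; viability expressed relative to DMSO control wells.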
# [3] = system: exogenous Gli1 protein; assay: Western blot of Gli1 protein levels in Gli1-transfected C3H10T1/2 cells; assay type: cell-based, human
# [4] = Stability of compounds in C3H10T1/2 cell cultures; assay type: in vitro ADME, mouse; settings: 24 hours
# [5] = system: C3H10T1/2 cells; assay: Toxicity towards C3H10T1/2 cells in the reporter assay; assay type: cell-based, mouse; settings: data not shown
# [6] = system: endogenous Gli1; assay: Gli-mediated transcription reporter assay in Rh30 cells; assay type: cell-based; settings: Rh30 cells without cotransfection of exogenous Gli1, 24 h, 10, 20 or 40 µM
# How it was run: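 Rh30 cells were grown in RPMI-1640 with 10% FBS at 37 °C, 5% CO2. At about 70% confluence they were transfected overnight with GliLuc-BS (500 ng/mL) and pRL-CMV (2.5 ng/mL) using Fugene6. Cells were replated, then dosed 18 h later for 24 h. Lysates were read by dual luciferase (firefly/Renilla). DMSO = 0% inhibition; triplicates, SE shown.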
Compound,"inhibition of Gli1-mediated transcription (Gli-reporter activity), in words [1]",other results
"CC(C(=O)NCCc1ccc(O)cc1)c1cccc(C(=O)c2ccccc2)c1 (racemic) [Compound 37, (±)-2-(3-Benzoylphenyl)-N-(4-hydroxyphenethyl)propanamide]",lower activity than did 36,
"CC(C)Cc1ccc(C(C)C(=O)NCCc2ccc(O)cc2)cc1 (stereo not drawn) [Compound 34, N-(4-Hydroxyphenethyl)-2-(4-isobutylphenyl)propanamide]",modest inhibition,
"C[C@H](C(=O)NCCc1ccc(O)cc1)c1cccc(C(=O)c2ccccc2)c1 [Compound 36, (S)-2-(3-Benzoylphenyl)-N-(4-hydroxyphenethyl)propanamide]",high activity,"cell viability / toxicity, BJ-hTERT [2]: without showing toxicity; exogenous Gli1 protein level [3]: not reduced; stability in the C3H10T1/2 cell cultures [4]: stable; toxicity towards the C3H10T1/2 cells [5]: minimal toxicity as compared to 32; inhibition of Gli-reporter activity in Rh30 cells, in words [6]: downregulated"
"COc1ccc2cc([C@@H](C)C(=O)NCCc3ccc(O)cc3)ccc2c1 [Compound 38, (R)-N-(4-Hydroxyphenethyl)-2-(6-methoxynaphthalen-2-yl)propanamide]",lower activity than did 35,
"C[C@H](C(=O)NCCc1ccc(O)cc1)c1cccc(C(O)c2ccccc2)c1 (stereo partly drawn) [Compound 39, (2S)-2-(3-(Hydroxy(phenyl)methyl)phenyl)-N-(4-hydroxyphenethyl)propanamide]",less potent than 36,
"C[C@H](C(=O)NCCc1ccc(O)cc1)c1cccc(Cc2ccccc2)c1 [Compound 40, (S)-2-(3-Benzylphenyl)-N-(4-hydroxyphenethyl)propanamide]",less potent than 36,
"O=C(Cc1ccccc1Oc1ccccc1)NCCc1ccc(O)cc1 [Compound 41, N-(4-Hydroxyphenethyl)-2-(2-phenoxyphenyl)acetamide]",decreased activity,
"O=C(Cc1cccc(Oc2ccccc2)c1)NCCc1ccc(O)cc1 [Compound 42, N-(4-Hydroxyphenethyl)-2-(3-phenoxyphenyl)acetamide]",equipotent,
"O=C(Cc1ccc(Oc2ccccc2)cc1)NCCc1ccc(O)cc1 [Compound 43, N-(4-Hydroxyphenethyl)-2-(4-phenoxyphenyl)acetamide]",equipotent,
"C[C@H](C(=O)NCCc1ccc(O)c(O)c1)c1cccc(C(=O)c2ccccc2)c1 [Compound 50, (S)-2-(3-Benzoylphenyl)-N-(3,4-dihydroxyphenethyl)propanamide]",,stability in the C3H10T1/2 cell cultures [4]: significant degradation
"C[C@H](C(=O)NCc1ccc(O)cc1)c1cccc(C(=O)c2ccccc2)c1 [Compound 53, (S)-2-(3-Benzoylphenyl)-N-((4-hydroxyphenyl)methyl)propanamide]",decreased activity,
"C[C@H](C(=O)Nc1ccc(O)cc1)c1cccc(C(=O)c2ccccc2)c1 [Compound 54, (S)-2-(3-Benzoylphenyl)-N-(4-hydroxyphenyl)propanamide]",decreased activity,
"C[C@H](CNC(=O)c1ccc(O)cc1)c1cccc(C(=O)c2ccccc2)c1 [Compound 55, (S)-N-(2-(3-Benzoylphenyl)propyl)-4-hydroxybenzamide]",better activity,
"C[C@H](CNC(=O)CCc1ccc(O)cc1)c1cccc(C(=O)c2ccccc2)c1 [Compound 56, (S)-N-(2-(3-Benzoylphenyl)propyl)-3-(4-hydroxyphenyl)propanamide]",modest increase in the potency,
"COc1ccc(C(=O)NC[C@@H](C)c2cccc(C(=O)c3ccccc3)c2)cc1 [Compound 57, (S)-N-(2-(3-Benzoylphenyl)propyl)-4-methoxybenzamide]",retained the activity,
"COc1ccc(COC[C@@H](C)c2cccc(C(=O)c3ccccc3)c2)cc1 [Compound 58, (S)-(3-(1-(4-Methoxybenzyloxy)propan-2-yl)phenyl)(phenyl)methanone]",almost no activity,
"C[C@H](CNC(=O)Nc1ccc(O)cc1)c1cccc(C(=O)c2ccccc2)c1 [Compound 59, (S)-1-(2-(3-Benzoylphenyl)propyl)-3-(4-hydroxyphenyl)urea]",comparable to that of 36,"cell viability / toxicity, BJ-hTERT [2]: toxic"
"C[C@H](CNC(=O)NCCc1ccc(O)cc1)c1cccc(C(=O)c2ccccc2)c1 [Compound 60, (S)-1-(2-(3-Benzoylphenyl)propyl)-3-(4-hydroxyphenethyl)urea]",comparable to that of 36,"cell viability / toxicity, BJ-hTERT [2]: toxic"
"C[C@H](COC(=O)Nc1ccc(O)cc1)c1cccc(C(=O)c2ccccc2)c1 [Compound 61, (S)-2-(3-Benzoylphenyl)propyl 4-hydroxyphenylcarbamate]",substantially decreased the activity,
"C[C@H](COC(=O)NCCc1ccc(O)cc1)c1cccc(C(=O)c2ccccc2)c1 [Compound 62, (S)-2-(3-Benzoylphenyl)propyl 4-hydroxyphenethylcarbamate]",substantially decreased the activity,
"CCCN(CCc1ccc(O)cc1)C(=O)[C@@H](C)c1cccc(C(=O)c2ccccc2)c1 [Compound 63, (S)-2-(3-Benzoylphenyl)-N-(4-hydroxyphenethyl)-N-propylpropanamide]",,"cell viability / toxicity, BJ-hTERT [2]: without showing toxicity; exogenous Gli1 protein level [3]: not reduced; stability in the C3H10T1/2 cell cultures [4]: stable; inhibition of Gli-reporter activity in Rh30 cells, in words [6]: downregulated"
"C[C@H](C(=O)N(CCc1ccc(O)cc1)CCc1ccc(O)cc1)c1cccc(C(=O)c2ccccc2)c1 [Compound 65, (S)-2-(3-Benzoylphenyl)-N,N-bis(4-hydroxyphenethyl)propanamide]",,"stability in the C3H10T1/2 cell cultures [4]: stable; inhibition selectivity of Gli1-mediated transcription over Gli2-mediated transcription ([1]; C3H10T1/2 cells, from IC50 values): least selective"
(S)-2-(3-Benzoylphenyl)-N-(2-hydroxyphenethyl)propanamide [Compound 44],slightly decreased at 20 µM,
(S)-2-(3-Benzoylphenyl)-N-(3-hydroxy-4-methoxyphenethyl)propanamide [Compound 52],reduced the activity by about half,
(S)-2-(3-Benzoylphenyl)-N-(4-chlorophenethyl)propanamide [Compound 49],slightly lower activity than 36,
(S)-2-(3-Benzoylphenyl)-N-(4-hydroxy-3-methoxyphenethyl)propanamide [Compound 51],reduced the activity by about half,
(S)-2-(3-Benzoylphenyl)-N-(4-methoxyphenethyl)propanamide [Compound 47],decrease in the activity,
(S)-2-(3-Benzoylphenyl)-N-phenethylpropanamide [Compound 48],significantly lower activity than 36,
